Assays:
[1] = tested on: Human immunodeficiency virus 1; test: CC50 reflects the drug concentration that elicits 50% cell death of PBMC cultures and HIV-1RF was measured using XTT assay.; type: functional
[2] = tested on: Human immunodeficiency virus 1; test: (§1) CC50 reflects the drug concentration that elicits 50% cell death of CEM-SS cells and HIV-1RF was measured using XTT assay.; type: functional; details: Human immunodeficiency virus 1, CEM-SS
In short: (§2)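 CEM-SS cells infected with HIV-1RF. EC50 is the concentration giving 50% cytoprotection. CC50 is the concentration eliciting 50% cell death.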

[3] = tested on: Human immunodeficiency virus 1; test: Compound concentration that provides 50% cytoprotection on PBMC cultures and HIV-1RF was measured using XTT assay.; type: functional, organism-based
[4] = tested on: Human immunodeficiency virus 1; test: (§3) Compound concentration that provides 50% cytoprotection on CEM-SS cells and HIV-1RF was measured using XTT assay.; type: functional, organism-based; details: Human immunodeficiency virus 1, CEM-SS; in short: as §2
[5] = Therapeutic index ([…]) was evaluated; details: read-out: TI50
[6] = tested on: CEM-SS; test: as §1; type: functional; details: Homo sapiens; in short: as §2
[7] = tested on: CEM-SS; test: as §3; type: functional, cell-based; details: Homo sapiens; in short: as §2

Row | SMILES | CC50 [1] | CC50 [2] | EC50 [3] | EC50 [4] | selectivity ratio [5] | CC50 [6] | EC50 [7]
1 | NC(=O)c1cccc(N=O)c1 | 50 µM | 10.6 µM | 1.56 µM | – | – | – | –
2 | NS(=O)(=O)c1ccc(NC(=O)c2ccccc2SSc2ccccc2C(=O)Nc2ccc(S(N)(=O)=O)cc2)cc1 | – | > 200 µM | – | 2.3 µM | > 87 | – | –
3 | O=S1(=O)C[C@H](O)[C@H](O)CS1 | – | – | – | – | 27.9 | 184 µM | 6.6 µM
4 | NC(=O)/N=N/C(N)=O [E927A] | – | > 200 µM | – | 38 µM | > 5.3 | – | –

Reference: ChEMBL document CHEMBL1131334, “Anti-HIV agents that selectively target retroviral nucleocapsid protein zinc fingers without affecting cellular zinc finger proteins” (J Med Chem, 1998)
